Measurements: BindingDB's records for doi:10.1021/jm701271y (Wyeth Research, 2008)

Target: Signal transducer and activator of transcription 3 (Homo sapiens, UniProt P40763)
Experiment: Inhibition of STAT3 Y705 phosphorylation in human U266 cells by Western blot analysis
Outline: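 Steady-state phosphorylation: exponentially growing U266 cells (1 × 10⁶ cells at 2 × 10⁵ cells/mL, RPMI1640 + 10% FBS) were treated with compound for 1 h. Cells were lysed in PhosphoSafe reagent with protease inhibitors. Western blot used primary antibodies (1:1000, 2 h) and fluorescent secondaries (1 h) at room temperature. A representative blot from several repeats is shown.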

Chain of Signal transducer and activator of transcription 3 (P40763 whole entry): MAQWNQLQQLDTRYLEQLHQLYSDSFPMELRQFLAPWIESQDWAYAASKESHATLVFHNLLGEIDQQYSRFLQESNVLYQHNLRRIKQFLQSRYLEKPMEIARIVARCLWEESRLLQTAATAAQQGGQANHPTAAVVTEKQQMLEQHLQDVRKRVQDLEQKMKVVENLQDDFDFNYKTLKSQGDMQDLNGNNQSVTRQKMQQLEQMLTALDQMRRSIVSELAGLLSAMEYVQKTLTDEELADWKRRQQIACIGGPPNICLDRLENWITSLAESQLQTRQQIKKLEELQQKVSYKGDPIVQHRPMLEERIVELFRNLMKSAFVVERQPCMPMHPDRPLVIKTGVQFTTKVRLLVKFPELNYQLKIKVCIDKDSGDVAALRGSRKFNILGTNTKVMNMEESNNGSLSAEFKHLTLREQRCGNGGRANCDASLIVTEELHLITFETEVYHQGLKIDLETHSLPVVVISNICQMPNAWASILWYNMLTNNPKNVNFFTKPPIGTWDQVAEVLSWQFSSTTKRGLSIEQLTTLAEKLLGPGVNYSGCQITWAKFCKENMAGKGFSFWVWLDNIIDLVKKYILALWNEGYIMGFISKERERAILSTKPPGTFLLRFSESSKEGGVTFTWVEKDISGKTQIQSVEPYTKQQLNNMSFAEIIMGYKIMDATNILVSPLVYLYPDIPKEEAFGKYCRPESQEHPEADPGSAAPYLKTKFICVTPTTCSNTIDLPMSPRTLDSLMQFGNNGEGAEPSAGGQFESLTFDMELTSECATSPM

EC50 [nM]	SMILES
200	N#Cc1c(F)c(F)c(-n2cc(C(=O)NCc3ccc(F)cc3)c(=O)c3cc(F)c(F)c(F)c32)c(F)c1F [1-(4-Cyano-2,3,5,6-tetrafluorophenyl)-6,7,8-trifluoro-N-(4-fluorobenzyl)-4-oxo-1,4-dihydroquinoline-3-carboxamide]
46000	O=C(O)c1cn(-c2c(F)c(F)c(F)c(F)c2F)c2c(F)c(F)c(F)c(F)c2c1=O [5,6,7,8-Tetrafluoro-4-oxo-1-(pentafluoro-phenyl)-1,4-dihydroquinoline-3-carboxylic acid]
130	N#Cc1c(F)c(F)c(-n2cc(C(=O)OCc3ccccc3)c(=O)c3cc(F)c(F)c(F)c32)c(F)c1F [Benzyl 1-(4-Cyano-2,3,5,6-tetrafluorophenyl)-6,7,8-trifluoro-4-oxo-1,4-dihydroquinoline-3-carboxylate]
170	CCOC(=O)c1cn(-c2c(F)c(F)c(C#N)c(F)c2F)c2c(F)c(F)c(F)cc2c1=O [Ethyl 1-(4-Cyano-2,3,5,6-tetrafluorophenyl)-6,7,8-trifluoro-4-oxo-1,4-dihydroquino-line-3-carboxylate]
4600	CCOC(=O)c1cn(-c2c(F)c(F)c(F)c(F)c2F)c2c(F)c(F)c(F)c(F)c2c1=O [Ethyl 5,6,7,8-tetrafluoro-4-oxo-1-(pentafluorophenyl)-1,4-dihydroquinoline-3-carboxylate]
